# Source: ChEMBL document CHEMBL5724801, “EUbOPEN Chemogenomics Library - Multiplex” (2024)
# Values joined by “and” are separate entries in the source; they are usually repeats but may differ in a detail not shown here. Equal values may be shown once.
# Legend:
# Type in all cases: toxicity, cell-based
# Fibroblast = experiment: Multiplex assay against human fibroblast
# Summary of the method: (§1)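 Imaging took place on a CQ1 microscope at 37°C and 5% CO2 once compound had been added to live cells stained at seeding with Hoechst33342, BioTracker Green Microtubule Cytoskeleton Dye, MitoTracker Red and Annexin V Alexa Fluor 680. CellPathfinder machine-learning gating classed cells as Hoechst high-intensity objects or normal cells, classed normal cells as having healthy, pyknosed or fragmented nuclei, and classed pyknosed cells as mitotic or apoptotic. Tubulin, mitochondrial-mass and membrane-permeability phenotypes are per cents of the healthy-nucleus cells.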
# HEK-293T = experiment: Multiplex assay against HEK293T; conditions: human; summary of the method: as §1
# U2OS = experiment: Multiplex assay against U2OS; conditions: human; summary of the method: as §1
# [1] = 12 h, 1 µM, compound concentration 1 uM
# [2] = 12 h, 10 µM, compound concentration 10 uM
# [3] = 24 h, 1 µM, compound concentration 1 uM
# [4] = 24 h, 10 µM, compound concentration 10 uM
# [5] = 48 h, 1 µM, compound concentration 1 uM
# [6] = 48 h, 10 µM, compound concentration 10 uM
smiles,measurement,setting,value
Cc1ccc(-c2ccc(F)cc2COc2ccc(CCC(=O)O)cc2)cc1,Population Apoptotic (%),Fibroblast; [1],42% and 37%
same,Population Fragmented Nuclei (%),Fibroblast; [1],13% and 23%
same,Population Healthy Nuclei (%),Fibroblast; [1],64% and 45%
same,Population Mitotic Cells (%),Fibroblast; [1],57% and 62%
same,Population Normal (%),Fibroblast; [1],99% and 93%
same,Population Pyknosed Nuclei (%),Fibroblast; [1],21% and 30%
same,Population Tubulin-Different-Phenotype (%),Fibroblast; [1],26%
same,Total Cell Count,Fibroblast; [1],131 and 148
same,Population Apoptotic (%),Fibroblast; [2],19% and 31%
same,Population Fragmented Nuclei (%),Fibroblast; [2],15% and 23%
same,Population Healthy Nuclei (%),Fibroblast; [2],67% and 51%
same,Population Mitotic Cells (%),Fibroblast; [2],80% and 68%
same,Population Normal (%),Fibroblast; [2],99% and 93%
same,Population Pyknosed Nuclei (%),Fibroblast; [2],16% and 25%
same,Population Tubulin-Different-Phenotype (%),Fibroblast; [2],23% and 38%
same,Total Cell Count,Fibroblast; [2],125 and 136
same,Population Apoptotic (%),Fibroblast; [3],38% and 62%
same,Population Fragmented Nuclei (%),Fibroblast; [3],16% and 25%
same,Population Healthy Nuclei (%),Fibroblast; [3],67% and 46%
same,Population Mitotic Cells (%),Fibroblast; [3],61% and 37%
same,Population Normal (%),Fibroblast; [3],97% and 95%
same,Population Pyknosed Nuclei (%),Fibroblast; [3],15% and 27%
same,Population Tubulin-Different-Phenotype (%),Fibroblast; [3],23% and 33%
same,Total Cell Count,Fibroblast; [3],136 and 139
same,Population Apoptotic (%),Fibroblast; [4],47% and 46%
same,Population Fragmented Nuclei (%),Fibroblast; [4],9% and 26%
same,Population Healthy Nuclei (%),Fibroblast; [4],75% and 53%
same,Population Mitotic Cells (%),Fibroblast; [4],52% and 53%
same,Population Normal (%),Fibroblast; [4],98% and 92%
same,Population Pyknosed Nuclei (%),Fibroblast; [4],15% and 20%
same,Population Tubulin-Different-Phenotype (%),Fibroblast; [4],20% and 55%
same,Total Cell Count,Fibroblast; [4],127 and 136
same,Population Apoptotic (%),Fibroblast; [5],56% and 69%
same,Population Fragmented Nuclei (%),Fibroblast; [5],21% and 29%
same,Population Healthy Nuclei (%),Fibroblast; [5],62% and 55%
same,Population Mitotic Cells (%),Fibroblast; [5],43% and 30%
same,Population Normal (%),Fibroblast; [5],96%
same,Population Pyknosed Nuclei (%),Fibroblast; [5],15%
same,Population Tubulin-Different-Phenotype (%),Fibroblast; [5],24% and 46%
same,Total Cell Count,Fibroblast; [5],150 and 155
same,Population Apoptotic (%),Fibroblast; [6],72% and 48%
same,Population Fragmented Nuclei (%),Fibroblast; [6],11% and 30%
same,Population Healthy Nuclei (%),Fibroblast; [6],78% and 45%
same,Population Mitotic Cells (%),Fibroblast; [6],27% and 51%
same,Population Normal (%),Fibroblast; [6],96% and 92%
same,Population Pyknosed Nuclei (%),Fibroblast; [6],9% and 23%
same,Total Cell Count,Fibroblast; [6],121 and 140
same,Population Apoptotic (%),HEK-293T; [1],42% and 33%
same,Population Fragmented Nuclei (%),HEK-293T; [1],6%
same,Population Healthy Nuclei (%),HEK-293T; [1],82% and 77%
same,Population Hoechst High Intensity Objects (%),HEK-293T; [1],9%
same,Population Mitochondria Different-Phenotype (%),HEK-293T; [1],36% and 50%
same,Population Mitotic Cells (%),HEK-293T; [1],57% and 66%
same,Population Normal (%),HEK-293T; [1],90%
same,Population Pyknosed Nuclei (%),HEK-293T; [1],15%
same,Population Tubulin-Different-Phenotype (%),HEK-293T; [1],18%
same,Total Cell Count,HEK-293T; [1],465 and 324
same,Population Apoptotic (%),HEK-293T; [2],32% and 42%
same,Population Fragmented Nuclei (%),HEK-293T; [2],10% and 7%
same,Population Healthy Nuclei (%),HEK-293T; [2],79% and 83%
same,Population Hoechst High Intensity Objects (%),HEK-293T; [2],7% and 6%
same,Population Mitochondria Different-Phenotype (%),HEK-293T; [2],46% and 58%
same,Population Mitotic Cells (%),HEK-293T; [2],67% and 57%
same,Population Normal (%),HEK-293T; [2],92% and 93%
same,Population Pyknosed Nuclei (%),HEK-293T; [2],10% and 9%
same,Population Tubulin-Different-Phenotype (%),HEK-293T; [2],33% and 15%
same,Total Cell Count,HEK-293T; [2],329 and 396
same,Population Fragmented Nuclei (%),HEK-293T; [3],10% and 9%
same,Population Healthy Nuclei (%),HEK-293T; [3],82% and 80%
same,Population Hoechst High Intensity Objects (%),HEK-293T; [3],3% and 7%
same,Population Mitochondria Different-Phenotype (%),HEK-293T; [3],16% and 33%
same,Population Mitotic Cells (%),HEK-293T; [3],84% and 47%
same,Population Normal (%),HEK-293T; [3],96% and 92%
same,Population Pyknosed Nuclei (%),HEK-293T; [3],7% and 9%
same,Population Tubulin-Different-Phenotype (%),HEK-293T; [3],10% and 13%
same,Total Cell Count,HEK-293T; [3],688 and 445
same,Population Apoptotic (%),HEK-293T; [4],36% and 51%
same,Population Fragmented Nuclei (%),HEK-293T; [4],11% and 6%
same,Population Healthy Nuclei (%),HEK-293T; [4],76% and 87%
same,Population Hoechst High Intensity Objects (%),HEK-293T; [4],3%
same,Population Mitochondria Different-Phenotype (%),HEK-293T; [4],30% and 37%
same,Population Mitotic Cells (%),HEK-293T; [4],63% and 48%
same,Population Normal (%),HEK-293T; [4],94% and 96%
same,Population Pyknosed Nuclei (%),HEK-293T; [4],6%
same,Population Tubulin-Different-Phenotype (%),HEK-293T; [4],18% and 13%
same,Total Cell Count,HEK-293T; [4],397 and 461
same,Population Apoptotic (%),HEK-293T; [5],17% and 36%
same,Population Fragmented Nuclei (%),HEK-293T; [5],15% and 14%
same,Population Healthy Nuclei (%),HEK-293T; [5],79% and 77%
same,Population Hoechst High Intensity Objects (%),HEK-293T; [5],1% and 2%
same,Population Mitochondria Different-Phenotype (%),HEK-293T; [5],7% and 18%
same,Population Mitotic Cells (%),HEK-293T; [5],82% and 63%
same,Population Normal (%),HEK-293T; [5],98% and 97%
same,Population Pyknosed Nuclei (%),HEK-293T; [5],5%
same,Population Tubulin-Different-Phenotype (%),HEK-293T; [5],8% and 9%
same,Total Cell Count,HEK-293T; [5],1149 and 631
same,Population Apoptotic (%),HEK-293T; [6],24% and 31%
same,Population Fragmented Nuclei (%),HEK-293T; [6],12% and 15%
same,Population Healthy Nuclei (%),HEK-293T; [6],78% and 79%
same,Population Hoechst High Intensity Objects (%),HEK-293T; [6],2% and 4%
same,Population Mitochondria Different-Phenotype (%),HEK-293T; [6],17% and 16%
same,Population Mitotic Cells (%),HEK-293T; [6],75% and 68%
same,Population Normal (%),HEK-293T; [6],97% and 95%
same,Population Pyknosed Nuclei (%),HEK-293T; [6],5%
same,Population Tubulin-Different-Phenotype (%),HEK-293T; [6],9% and 8%
same,Total Cell Count,HEK-293T; [6],713 and 702
same,Population Apoptotic (%),U2OS; [1],75% and 100%
same,Population Fragmented Nuclei (%),U2OS; [1],22% and 17%
same,Population Healthy Nuclei (%),U2OS; [1],71% and 74%
same,Population Hoechst High Intensity Objects (%),U2OS; [1],2%
same,Population Mitochondria Different-Phenotype (%),U2OS; [1],3% and 0%
same,Population Mitotic Cells (%),U2OS; [1],25% and 0%
same,Population Normal (%),U2OS; [1],97%
same,Total Cell Count,U2OS; [1],277 and 135
same,Population Apoptotic (%),U2OS; [2],75% and 83%
same,Population Fragmented Nuclei (%),U2OS; [2],31% and 14%
same,Population Healthy Nuclei (%),U2OS; [2],61% and 75%
same,Population Hoechst High Intensity Objects (%),U2OS; [2],1% and 2%
same,Population Mitochondria Different-Phenotype (%),U2OS; [2],2%
same,Population Mitotic Cells (%),U2OS; [2],25% and 16%
same,Population Normal (%),U2OS; [2],98% and 97%
same,Total Cell Count,U2OS; [2],238 and 123
same,Population Apoptotic (%),U2OS; [3],90% and 100%
same,Population Fragmented Nuclei (%),U2OS; [3],21% and 20%
same,Population Healthy Nuclei (%),U2OS; [3],69% and 70%
same,Population Hoechst High Intensity Objects (%),U2OS; [3],2% and 1%
same,Population Mitochondria Different-Phenotype (%),U2OS; [3],2% and 0%
same,Population Mitotic Cells (%),U2OS; [3],10% and 0%
same,Population Normal (%),U2OS; [3],97% and 98%
same,Total Cell Count,U2OS; [3],340 and 175
same,Population Apoptotic (%),U2OS; [4],94% and 93%
same,Population Fragmented Nuclei (%),U2OS; [4],26% and 22%
same,Population Healthy Nuclei (%),U2OS; [4],67%
same,Population Hoechst High Intensity Objects (%),U2OS; [4],1% and 2%
same,Population Mitochondria Different-Phenotype (%),U2OS; [4],3% and 4%
same,Population Mitotic Cells (%),U2OS; [4],5% and 6%
same,Population Normal (%),U2OS; [4],98% and 97%
same,Total Cell Count,U2OS; [4],295 and 160
same,Population Apoptotic (%),U2OS; [5],89% and 95%
same,Population Fragmented Nuclei (%),U2OS; [5],17% and 15%
same,Population Healthy Nuclei (%),U2OS; [5],74% and 75%
same,Population Hoechst High Intensity Objects (%),U2OS; [5],2%
same,Population Mitochondria Different-Phenotype (%),U2OS; [5],2%
same,Population Mitotic Cells (%),U2OS; [5],10% and 5%
same,Population Normal (%),U2OS; [5],97%
same,Total Cell Count,U2OS; [5],487 and 242
same,Population Apoptotic (%),U2OS; [6],87% and 88%
same,Population Fragmented Nuclei (%),U2OS; [6],21% and 16%
same,Population Healthy Nuclei (%),U2OS; [6],70% and 72%
same,Population Hoechst High Intensity Objects (%),U2OS; [6],2% and 1%
same,Population Mitochondria Different-Phenotype (%),U2OS; [6],3%
same,Population Mitotic Cells (%),U2OS; [6],12% and 11%
same,Population Normal (%),U2OS; [6],97% and 98%
same,Total Cell Count,U2OS; [6],421 and 236
